Reference: PMC4277207 (ChemMedChem, 2014)
Read-outs that look alike come from different tables or passages of the source.

Columns and labels:
[1] = tested on: D1-like receptor (D1 and D5); experiment: [3H]SCH 23390 binding assay, rat striatal membranes; conditions: ratio of Ki values, rat brain preparation
[2] = target: human D3 receptor (Homo sapiens, UniProt P35462); format: cell-based; conditions: hD3-transfected CHOp cells, mitogenesis; for IC50: read-out: Agonist activity: IC50, mean ± SEM of 3–6 determinations
human D3 receptor, sequence (P35462 whole entry): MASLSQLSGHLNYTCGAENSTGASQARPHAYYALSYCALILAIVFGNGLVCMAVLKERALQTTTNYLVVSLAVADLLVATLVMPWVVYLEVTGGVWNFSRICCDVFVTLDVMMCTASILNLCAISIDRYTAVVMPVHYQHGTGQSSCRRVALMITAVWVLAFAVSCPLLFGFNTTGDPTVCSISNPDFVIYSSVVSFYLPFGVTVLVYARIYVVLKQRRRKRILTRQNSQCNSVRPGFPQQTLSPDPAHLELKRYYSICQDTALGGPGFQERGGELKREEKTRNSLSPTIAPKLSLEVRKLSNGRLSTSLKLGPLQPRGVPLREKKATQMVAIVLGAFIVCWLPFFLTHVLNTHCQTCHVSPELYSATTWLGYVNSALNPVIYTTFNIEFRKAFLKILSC

[3] = tested on: D2-like receptor (D2, D3, and D4); experiment: [3H]spiperone binding assay, rat striatal; conditions: ratio of Ki values, rat brain preparation
In short: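 The D2-like assay used [3H]spiperone at 0.2 nM on caudate-putamen membranes at 1.5 mg o.w.w./mL, in agonist-optimised Tris-HCl/KCl/MgCl2/CaCl2 buffer at pH 7.4. Nonspecific binding was set with 1 μM (+)-butaclamol, and KD was 0.4 nM. For two-site curves, the high-affinity Ki is reported. […] Values are means of 3–6 determinations.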

[4] = format: in vitro ADME

CCCN(CCC1(O)CC(NS(=O)(=O)c2ccc(F)c(Cl)c2)C1)[C@H]1CCc2nc(N)sc2C1 (stereo in doubt) [Compound 34, N-(cis-3-(2-(((S)-2-Amino-4,5,6,7-tetrahydrobenzo[d]thiazol-6-yl)(propyl)amino)-ethyl)-3-hydroxycyclobutyl)-3-chloro-4-fluorobenzenesulfonamide]
Selectivity D1-like/D3 [1]: 18,217 | % of Stimulation compared to Quinpirole as the standard agonist [2]: 100% | functional activity at the human D3 receptor (agonist character) [2]: full D3 agonists | IC50 [2]: 0.026 ± 0.0041 µM | Selectivity D2-like/D3 [3]: 1,052

CCCN(CCC1(O)CC(NC(=O)c2ccccc2OC)C1)[C@H]1CCc2nc(N)sc2C1 (stereo in doubt) [Compound 19, N-(cis-3-(2-(((S)-2-Amino-4,5,6,7-tetrahydrobenzo[d]thiazol-6-yl)(propyl)amino)-ethyl)-3-hydroxycyclobutyl)-2-methoxybenzamide]
Selectivity D1-like/D3 [1]: 44,500 | Selectivity D2-like/D3 [3]: 160

CCCN(CCC1(O)CC(NC(=O)c2ccc(-c3noc(C)n3)cc2)C1)[C@H]1CCc2nc(N)sc2C1 (stereo in doubt) [Compound 22, N-(cis-3-(2-(((S)-2-amino-4,5,6,7-tetrahydrobenzo[d]thiazol-6-yl)(propyl)amino)-ethyl)-3-hydroxycyclobutyl)-4-(5-methyl-1,2,4-oxadiazol-3-yl)benzamide]
Selectivity D1-like/D3 [1]: 20,000 | Selectivity D2-like/D3 [3]: 15,208

CCCN(CC[C@]1(O)C[C@@H](NC(=O)c2cccc(F)c2)C1)[C@H]1CCc2nc(N)sc2C1 (relative stereo) [Compound 16, N-(cis-3-(2-(((S)-2-Amino-4,5,6,7-tetrahydrobenzo[d]thiazol-6-yl)(propyl)amino)-ethyl)-3-hydroxycyclobutyl)-3-fluorobenzamide]
Selectivity D1-like/D3 [1]: 29,789 | Selectivity D2-like/D3 [3]: 138

CCCN(CCC1(O)CC(NC(=O)c2ccc(F)cc2)C1)[C@H]1CCc2nc(N)sc2C1 (stereo in doubt) [Compound 17, N-(cis-3-(2-(((S)-2-Amino-4,5,6,7-tetrahydrobenzo[d]thiazol-6-yl)(propyl)amino)-ethyl)-3-hydroxycyclobutyl)-4-fluorobenzamide]
Selectivity D1-like/D3 [1]: 56,180 | Selectivity D2-like/D3 [3]: 412

CCCN(CCC1(O)CC(NC(=O)c2ccc(OC)cc2)C1)[C@H]1CCc2nc(N)sc2C1 (stereo in doubt) [Compound 20, N-(cis-3-(2-(((S)-2-Amino-4,5,6,7-tetrahydrobenzo[d]thiazol-6-yl)(propyl)amino)-ethyl)-3-hydroxycyclobutyl)-4-methoxybenzamide]
Selectivity D1-like/D3 [1]: 61,143 | t1/2 in human liver microsomes [4]: >1 h | Percentage remaining of compounds in human liver microsomes ([4]; 0 h): 100% | Percentage remaining of compounds in human liver microsomes ([4]; 5 min): 97.7% | Percentage remaining of compounds in human liver microsomes ([4]; 10 min): 94.1% | Percentage remaining of compounds in human liver microsomes ([4]; 0.25 h): 94.0% | Percentage remaining of compounds in human liver microsomes ([4]; 0.5 h): 85.5% | Percentage remaining of compounds in human liver microsomes ([4]; 1 h): 76.7% | Selectivity D2-like/D3 [3]: 3,779

CCCN(CCC1(O)CC(NC(=O)c2ccc3ccccc3c2)C1)[C@H]1CCc2nc(N)sc2C1 (stereo partly shown) [Compound 3]
Percentage remaining of compounds in human liver microsomes ([4]; 0 h): 100% | Percentage remaining of compounds in human liver microsomes ([4]; 5 min): 79.2% | Percentage remaining of compounds in human liver microsomes ([4]; 10 min): 49.9% | Percentage remaining of compounds in human liver microsomes ([4]; 0.25 h): 34.9% | Percentage remaining of compounds in human liver microsomes ([4]; 0.5 h): 11.7% | Percentage remaining of compounds in human liver microsomes ([4]; 1 h): 2.1%

CCCN(CCC1(O)CC(NC(=O)c2ccc(Cl)cc2)C1)[C@H]1CCc2nc(N)sc2C1 (stereo in doubt) [Compound 14, N-(cis-3-(2-(((S)-2-Amino-4,5,6,7-tetrahydrobenzo[d]thiazol-6-yl)(propyl)amino)-ethyl)-3-hydroxycyclobutyl)-4-chlorobenzamide]
Selectivity D1-like/D3 [1]: 9,751 | Selectivity D2-like/D3 [3]: 157

CCCN(CCC1(O)CC(NS(=O)(=O)c2ccccc2F)C1)[C@H]1CCc2nc(N)sc2C1 (stereo in doubt) [Compound 31, N-(cis-3-(2-(((S)-2-Amino-4,5,6,7-tetrahydrobenzo[d]thiazol-6-yl)(propyl)amino)-ethyl)-3-hydroxycyclobutyl)-2-fluorobenzenesulfonamide]
Selectivity D1-like/D3 [1]: 109,000 | Selectivity D2-like/D3 [3]: 614

CCCN(CCC1(O)CC(NS(=O)(=O)c2ccc(Cl)cc2)C1)[C@H]1CCc2nc(N)sc2C1 (stereo in doubt) [Compound 30, N-(cis-3-(2-(((S)-2-Amino-4,5,6,7-tetrahydrobenzo[d]thiazol-6-yl)(propyl)amino)-ethyl)-3-hydroxycyclobutyl)-4-chlorobenzenesulfonamide]
Selectivity D1-like/D3 [1]: 17,654 | Selectivity D2-like/D3 [3]: 205

CCCN(CC[C@]1(O)C[C@H](NC(=O)c2cccc(Cl)c2)C1)[C@H]1CCc2nc(N)sc2C1 (relative stereo) [Compound 13, N-(cis-3-(2-(((S)-2-Amino-4,5,6,7-tetrahydrobenzo[d]thiazol-6-yl)(propyl)-amino)ethyl)-3-hydroxycyclobutyl)-3-chlorobenzamide]
Selectivity D1-like/D3 [1]: 49,482 | Selectivity D2-like/D3 [3]: 175

CCCN(CC[C@]1(O)C[C@@H](NS(=O)(=O)c2ccc(F)cc2)C1)[C@H]1CCc2nc(N)sc2C1 (relative stereo) [Compound 33, N-(cis-3-(2-(((S)-2-Amino-4,5,6,7-tetrahydrobenzo[d]thiazol-6-yl)(propyl)amino)-ethyl)-3-hydroxycyclobutyl)-4-fluorobenzenesulfonamide]
Selectivity D1-like/D3 [1]: 53,684 | % of Stimulation compared to Quinpirole as the standard agonist [2]: 100% | functional activity at the human D3 receptor (agonist character) [2]: full D3 agonists | IC50 [2]: 0.017 ± 0.0044 µM | Selectivity D2-like/D3 [3]: 414

CCCN(CCC1(O)CC(NS(=O)(=O)c2cccc(OC)c2)C1)[C@H]1CCc2nc(N)sc2C1 (stereo in doubt) [Compound 26, N-(cis-3-(2-(((S)-2-Amino-4,5,6,7-tetrahydrobenzo[d]thiazol-6-yl)(propyl)amino)-ethyl)-3-hydroxycyclobutyl)-3-methoxybenzenesulfonamide]
Selectivity D1-like/D3 [1]: 22,812 | Selectivity D2-like/D3 [3]: 98

CCCN(CC[C@]1(O)C[C@@H](NS(=O)(=O)c2cccc(Cl)c2)C1)[C@H]1CCc2nc(N)sc2C1 (relative stereo) [Compound 29, N-(cis-3-(2-(((S)-2-Amino-4,5,6,7-tetrahydrobenzo[d]thiazol-6-yl)(propyl)amino)-ethyl)-3-hydroxycyclobutyl)-3-chlorobenzenesulfonamide]
Selectivity D1-like/D3 [1]: 27,200 | Selectivity D2-like/D3 [3]: 28

CCCN(CCC1(O)CC(NC(=O)c2ccccc2)C1)[C@H]1CCc2nc(N)sc2C1 (stereo in doubt) [Compound 11, N-(cis-3-(2-(((S)-2-Amino-4,5,6,7-tetrahydrobenzo[d]thiazol-6-yl)(propyl)amino)-ethyl)-3-hydroxycyclobutyl)benzamide]
Selectivity D1-like/D3 [1]: 2,662 | Selectivity D2-like/D3 [3]: 301

CCCN(CCC1(O)CC(NS(=O)(=O)c2cccc(F)c2)C1)[C@H]1CCc2nc(N)sc2C1 (stereo in doubt) [Compound 32, N-(cis-3-(2-(((S)-2-Amino-4,5,6,7-tetrahydrobenzo[d]thiazol-6-yl)(propyl)amino)-ethyl)-3-hydroxycyclobutyl)-3-fluorobenzenesulfonamide]
Selectivity D1-like/D3 [1]: 97,500 | Selectivity D2-like/D3 [3]: 91

CCCN(CC[C@]1(O)C[C@@H](NS(=O)(=O)c2ccccc2Cl)C1)[C@H]1CCc2nc(N)sc2C1 (relative stereo) [Compound 28, N-(cis-3-(2-(((S)-2-Amino-4,5,6,7-tetrahydrobenzo[d]thiazol-6-yl)(propyl)amino)-ethyl)-3-hydroxycyclobutyl)-2-chlorobenzenesulfonamide]
Selectivity D1-like/D3 [1]: 160,847 | Selectivity D2-like/D3 [3]: 485

CCCN(CCC1(O)CC(NC(=O)c2ccccc2Cl)C1)[C@H]1CCc2nc(N)sc2C1 (stereo in doubt) [Compound 12, N-(cis-3-(2-(((S)-2-Amino-4,5,6,7-tetrahydrobenzo[d]thiazol-6-yl)(propyl)amino)-ethyl)-3-hydroxycyclobutyl)-2-chlorobenzamide]
Selectivity D1-like/D3 [1]: 80,161 | Selectivity D2-like/D3 [3]: 117

CCCN(CCC1(O)CC(NS(=O)(=O)c2ccc(F)c(F)c2)C1)[C@H]1CCc2nc(N)sc2C1 (stereo in doubt) [Compound 35, N-(cis-3-(2-(((S)-2-Amino-4,5,6,7-tetrahydrobenzo[d]thiazol-6-yl)(propyl)amino)-ethyl)-3-hydroxycyclobutyl)-3,4-difluorobenzenesulfonamide]
Selectivity D1-like/D3 [1]: 24,516 | Selectivity D2-like/D3 [3]: 19

CCCN(CCC1(O)CC(NS(=O)(=O)c2ccccc2)C1)[C@H]1CCc2nc(N)sc2C1 (stereo in doubt) [Compound 24, N-(cis-3-(2-(((S)-2-Amino-4,5,6,7-tetrahydrobenzo[d]thiazol-6-yl)(propyl)amino)-ethyl)-3-hydroxycyclobutyl)benzenesulfonamide]
Selectivity D1-like/D3 [1]: 30,000 | Selectivity D2-like/D3 [3]: 42

CCCN(CC[C@]1(O)C[C@H](NS(=O)(=O)c2ccccc2OC)C1)[C@H]1CCc2nc(N)sc2C1 (relative stereo) [Compound 25, N-(cis-3-(2-(((S)-2-Amino-4,5,6,7-tetrahydrobenzo[d]thiazol-6-yl)(propyl)amino)-ethyl)-3-hydroxycyclobutyl)-2-methoxybenzenesulfonamide]
Selectivity D1-like/D3 [1]: 800 | Selectivity D2-like/D3 [3]: 75

CCCN(CCC1(O)CC(NS(=O)(=O)c2ccc(OC)cc2)C1)[C@H]1CCc2nc(N)sc2C1 (stereo in doubt) [Compound 27, N-(cis-3-(2-(((S)-2-Amino-4,5,6,7-tetrahydrobenzo[d]thiazol-6-yl)(propyl)amino)-ethyl)-3-hydroxycyclobutyl)-4-methoxybenzenesulfonamide]
Selectivity D1-like/D3 [1]: 1,631 | Selectivity D2-like/D3 [3]: 65
